Active and inactive are the calls of the source. No cut-off for these calls is given here.
Key:
[1] = system: Respiratory syncytial virus; assay: Antiviral activity against RSV infected in human cervix carcinoma cells assessed as inhibition of virus-induced cytopathic effect at 0.32 to 100 uM; format: functional, organism-based
Procedure, shortened: (§1)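 Confluent cell cultures were infected with 100 CCID50 of virus in the presence of test compound at 100, 40, 8, 1.6 and 0.32 μM. Cytopathic effect was scored once it was complete in untreated infected controls.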

Coxsackievirus B4 [2] = assay: Antiviral activity against Coxsackievirus B4 infected in human cervix carcinoma cells assessed as inhibition of virus-induced cytopathic effect at 0.32 to 100 uM; format: functional, organism-based; procedure, shortened: as §1
CCRF-CEM = assay: Cytostatic activity against human CEM cells after 3 days by coulter counter analysis; format: functional, cell-based; conditions: 72 h
Procedure, shortened: (§2)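 300,000–500,000 cells/ml mixed 1:1 with compound dilutions and incubated at 37 °C for 2 days (L1210) or 3 days (CEM, HeLa). Cell number counted with a Coulter counter; HeLa trypsinized before counting.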

HeLa = assay: Cytostatic activity against human HeLa cells after 3 days by coulter counter analysis; format: functional, cell-based; conditions: 72 h; procedure, shortened: as §2
HCT-116 = assay: Cytostatic activity against human HCT116 cells after 72 hrs by MTT assay; format: functional, cell-based; conditions: HCT-116, 72 h
Procedure, shortened: (§3)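 Monolayers in DMEM with 10% FBS, 2 mM L-glutamine and penicillin/streptomycin, 37 °C, 5% CO2. Seeded at 1–3 × 10^4 cells/ml, then compound added in tenfold dilutions (10⁻⁸–10⁻⁴ M) for 72 h. MTT read at 570 nm; percent growth taken against time-zero and untreated controls. IC50 by linear regression; quadruplicate, at least two experiments.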

MCF7 = assay: Cytostatic activity against human MCF7 cells after 72 hrs by MTT assay; format: functional, cell-based; conditions: MCF7, 72 h; procedure, shortened: as §3
NCI-H460 = assay: Cytostatic activity against human NCI-H460 cells after 72 hrs by MTT assay; format: functional, cell-based; conditions: NCI-H460, 72 h; procedure, shortened: as §3
HaCaT = assay: Cytostatic activity against human HaCaT cells after 72 hrs by MTT assay; format: ADME, cell-based; procedure, shortened: as §3
Human alphaherpesvirus 1 = assay: Antiviral activity against HSV1 KOS infected in human lung fibroblast assessed as inhibition of virus-induced cytopathic effect at 0.32 to 100 uM; format: functional, organism-based; procedure, shortened: as §1
Human alphaherpesvirus 2 = assay: Antiviral activity against HSV2 G infected in human lung fibroblast assessed as inhibition of virus-induced cytopathic effect at 0.32 to 100 uM; format: functional, organism-based; conditions: strain G; procedure, shortened: as §1
Vaccinia virus = assay: Antiviral activity against Vaccinia virus infected in human lung fibroblast assessed as inhibition of virus-induced cytopathic effect at 0.32 to 100 uM; format: functional, organism-based; conditions: Orthopoxvirus vaccinia
[3] = system: Vesicular stomatitis virus; assay: Antiviral activity against VSV infected in human lung fibroblast assessed as inhibition of virus-induced cytopathic effect at 0.32 to 100 uM; format: functional, organism-based
Human respirovirus 3 = assay: Antiviral activity against Parainfluenza virus 3 infected in african green monkey Vero cells assessed as inhibition of virus-induced cytopathic effect at 0.32 to 100 uM; format: functional, organism-based; procedure, shortened: as §1
[4] = system: Mammalian orthoreovirus 1; assay: Antiviral activity against Reovirus-1 infected in african green monkey Vero cells assessed as inhibition of virus-induced cytopathic effect at 0.32 to 100 uM; format: functional, organism-based; procedure, shortened: as §1
Sindbis virus = assay: Antiviral activity against Sindbis virus infected in african green monkey Vero cells assessed as inhibition of virus-induced cytopathic effect at 0.32 to 100 uM; format: functional, organism-based; procedure, shortened: as §1
Coxsackievirus B4 [5] = assay: Antiviral activity against Coxsackievirus B4 infected in african green monkey Vero cells assessed as inhibition of virus-induced cytopathic effect at 0.32 to 100 uM; format: functional, organism-based; procedure, shortened: as §1
Punta Toro virus = assay: Antiviral activity against Punta Toro virus infected in african green monkey Vero cells assessed as inhibition of virus-induced cytopathic effect at 0.32 to 100 uM; format: functional, organism-based; procedure, shortened: as §1
[6] = system: Vesicular stomatitis virus; assay: Antiviral activity against Vesicular stomatitis virus infected in human cervix carcinoma cells assessed as inhibition of virus-induced cytopathic effect at 0.32 to 100 uM; format: functional, organism-based
Procedure, shortened: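 Confluent human cervix carcinoma (HeLa) cultures received 100 CCID50 of VSV together with the compound at 100, 40, 8, 1.6 or 0.32 μM. Cytopathicity was read at the point of full CPE in infected, untreated control wells.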

Felid alphaherpesvirus 1 = assay: Antiviral activity against Feline herpesvirus infected in feline CRFK cells assessed as inhibition of virus-induced cytopathic effect at 0.32 to 100 uM; format: functional, organism-based; procedure, shortened: as §1
Feline coronavirus = assay: Antiviral activity against Feline coronavirus infected in feline CRFK cells assessed as inhibition of virus-induced cytopathic effect at 0.32 to 100 uM; format: functional, organism-based; procedure, shortened: as §1
Influenza A virus [7] = assay: Antiviral activity against Influenza A virus H1N1 infected in MDCK cells assessed as inhibition of virus-induced cytopathic effect at 0.32 to 100 uM; format: functional, organism-based
Procedure, shortened: (§4)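 Confluent MDCK monolayers were infected in the presence of the compound at 100, 40, 8, 1.6 and 0.32 μM. Viral cytopathicity was scored once it was complete in untreated infected control cultures.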

Influenza A virus [8] = assay: Antiviral activity against Influenza A virus H3N2 infected in MDCK cells assessed as inhibition of virus-induced cytopathic effect at 0.32 to 100 uM; format: functional, organism-based; procedure, shortened: as §4
Influenza B virus = assay: Antiviral activity against Influenza B virus infected in MDCK cells assessed as inhibition of virus-induced cytopathic effect at 0.32 to 100 uM; format: functional, organism-based; procedure, shortened: as §4
[9] = system: Human immunodeficiency virus 1; assay: Antiviral activity against HIV1 3B infected in human CEM cells assessed as inhibition of virus-induced CEM giant cell formation at 0.32 to 100 uM after 4 days; format: functional, organism-based; conditions: CCRF-CEM
Procedure, shortened: (§5)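 CEM cells (~3 × 10^5 cells/cm³) exposed to 100 CCID50/ml of virus and seeded into wells holding compound dilutions. Incubated 4 days at 37 °C, then giant cell formation examined microscopically.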

[10] = system: Human immunodeficiency virus 2; assay: Antiviral activity against HIV2 ROD infected in human CEM cells assessed as inhibition of virus-induced CEM giant cell formation at 0.32 to 100 uM after 4 days; format: functional, organism-based; conditions: ISOLATE ROD, CCRF-CEM; procedure, shortened: as §5
[11] = system: Radical scavenging activity; assay: Antioxidant activity assessed as DPPH free radical scavenging activity at 100 uM after 20 mins by spectrophotometric analysis; format: functional
Procedure, shortened: (§6)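 0.05 mM DPPH in absolute ethanol mixed with an equal volume of compound in DMSO (final 100 μM). Shaken and left 20 or 60 min, then absorbance read at 517 nm and percent activity calculated. Three replicates, averaged.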

[12] = system: Radical scavenging activity; assay: Antioxidant activity assessed as DPPH free radical scavenging activity at 100 uM after 60 mins by spectrophotometric analysis; format: functional; procedure, shortened: as §6
[13] = Antioxidant activity assessed as inhibition of AAPH-induced linoleic acid lipid peroxidation by measuring conjugated diene hydroperoxide level; format: functional; set-up: concentration or dose not given beside the values
Procedure, shortened: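 Linoleic acid sodium salt (10 μL of 16 mM) in 0.05 M phosphate buffer pH 7.4 at 37 °C. Oxidation started under air with 50 μL of 40 mM AAPH. Conjugated diene hydroperoxide formation followed as absorbance rise at 234 nm; control contains the same DMSO level. At least triplicate.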

Glycine max = assay: Inhibition of soybean LOX assessed as conversion of sodium linoleate to 13- hydroperoxylinoleic acid at 100 uM
L1210 = assay: Cytostatic activity against mouse L1210 cells after 2 days by coulter counter analysis; format: functional, cell-based; conditions: L1210, 48 h; procedure, shortened: as §2
[14] = dose or concentration not given here

Compound	inhibition [1]	inhibition (Coxsackievirus B4 [2])	IC50 (CCRF-CEM) [µM]	IC50 (HCT-116) [µM]	IC50 (MCF7) [µM]	IC50 (NCI-H460) [µM]	inhibition (Human alphaherpesvirus 1)	inhibition (Human alphaherpesvirus 2)	inhibition (Vaccinia virus)	inhibition [3]	inhibition (Human respirovirus 3)	inhibition [4]	inhibition (Sindbis virus)	inhibition (Coxsackievirus B4 [5])	inhibition (Punta Toro virus)	inhibition [6]	inhibition (Felid alphaherpesvirus 1)	inhibition (Feline coronavirus)	inhibition (Influenza A virus [7])	inhibition (Influenza A virus [8])	other results
CC(C(=O)NNC(=O)NC1CCCC1)c1cccc(Cc2ccccc2)c1 (stereo unspecified)	inactive	inactive	66	33	19	38	inactive	inactive	inactive	inactive	inactive	inactive	inactive	inactive	inactive	inactive	inactive	inactive	inactive	inactive	IC50 (HeLa): 43 µM; IC50 (HaCaT): 50 µM; inhibition (Influenza B virus): inactive; inhibition [9]: inactive; inhibition [10]: inactive; Activity [11]: 4%; Activity [12]: 12%; inhibition [13]: inactive; inhibition (Glycine max): inactive
CC(C)Cc1ccc(C(C)C(=O)NNC(=O)NC(c2ccccc2)c2ccccc2)cc1 (stereo unspecified)	inactive	inactive	23	13	6	16	inactive	inactive	inactive	inactive	inactive	inactive	inactive	inactive	inactive	inactive	inactive	inactive	inactive	inactive	IC50 (L1210): 20 µM; IC50 (HaCaT): 13 µM; inhibition (Influenza B virus): inactive; inhibition [9]: inactive; inhibition [10]: inactive; Activity [11]: inactive; Activity [12]: inactive; inhibition [13, 14]: 74%; inhibition (Glycine max): 46%
CC(C(=O)NNC(=O)NCC1CCCCC1)c1cccc(Oc2ccccc2)c1 (stereo unspecified)	inactive	inactive	24	15	13	19	inactive	inactive	inactive	inactive	inactive	inactive	inactive	inactive	inactive	inactive	inactive	inactive	inactive	inactive	IC50 (L1210): 22 µM; IC50 (HaCaT): 20 µM; inhibition (Influenza B virus): inactive; inhibition [9]: inactive; inhibition [10]: inactive; Activity [11]: 18%; Activity [12]: 21%; inhibition [13, 14]: 64%; inhibition (Glycine max): 12%
CC(C(=O)NNC(=O)NNC(=O)NOCc1ccccc1)c1cccc(Cc2ccccc2)c1 (stereo unspecified)	inactive	inactive	96	64	19	> 100	inactive	inactive	inactive	inactive	inactive	inactive	inactive	inactive	inactive	inactive	inactive	inactive	inactive	inactive	IC50 (L1210): 102 µM; IC50 (HeLa): 76 µM; inhibition (Influenza B virus): inactive; inhibition [9]: inactive; inhibition [10]: inactive; Activity [11]: 10%; Activity [12]: 19%; inhibition [13, 14]: 100%; inhibition (Glycine max): inactive
